# SR-BI DiI inh: inhibitors of SR-BI mediated HDL lipid uptake, primary screen, ldlA[mSR-BI] cells, fluorescence, single point; 320,000 tested, 0.96% active; Scavenger receptor class B member 1 (Mus musculus), Q61009; inhibition, % at 12.5 µM; ldlA[mSR-BI] CHO cells, DiI-HDL uptake fluorescence, 3 h; AID 488896, 2010;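 active = mean replicate inhibition of at least 70% and a set share of replicates each scoring 70 or more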
# Target sequence (Q61009 whole entry, looked up): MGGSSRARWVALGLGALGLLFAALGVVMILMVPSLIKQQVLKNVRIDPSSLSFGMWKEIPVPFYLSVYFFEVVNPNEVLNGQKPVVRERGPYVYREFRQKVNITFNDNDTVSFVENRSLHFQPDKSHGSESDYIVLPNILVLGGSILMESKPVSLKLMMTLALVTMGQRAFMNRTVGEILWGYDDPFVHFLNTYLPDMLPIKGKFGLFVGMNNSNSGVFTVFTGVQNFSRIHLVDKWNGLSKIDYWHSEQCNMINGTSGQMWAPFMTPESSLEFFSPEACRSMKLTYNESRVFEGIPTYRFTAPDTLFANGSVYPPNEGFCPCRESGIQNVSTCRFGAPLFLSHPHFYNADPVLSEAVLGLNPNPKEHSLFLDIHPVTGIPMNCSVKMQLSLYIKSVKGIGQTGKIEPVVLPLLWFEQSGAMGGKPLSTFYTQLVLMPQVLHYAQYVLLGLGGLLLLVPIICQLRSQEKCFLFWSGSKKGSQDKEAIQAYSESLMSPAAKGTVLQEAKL
# dFosB activator: activators of delta FosB homodimer, primary screen, biochemical, fluorescence polarization, TAMRA-CDK5 oligo, single point | purified delta FosB; percent of positive-control signal above neutral wells | activation, % at 25 µM | 340,000 tested, 0.99% active;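 active = mean activation above about 17%, with every replicate also reaching it, limit read from the data, passing the limit was not always enough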
# Dyrk1A ADPGlo: rat Dyrk1A kinase inhibitors, primary screen, biochemical, single point, plate reader. 310,000 tested, 0.43% active. Dual specificity tyrosine-phosphorylation-regulated kinase 1A (Rattus norvegicus), Q63470. ADP-Glo luminescence, NFATc1 peptide. inhibition, % at 12.5 µM
# NSD2 inh: NSD2 histone methyltransferase inhibitors, primary screen, biochemical, AlphaScreen, single concentration, set 2; Histone-lysine N-methyltransferase NSD2 (Homo sapiens), O96028; inhibition, % at 12.5 µM; NSD2 peptide methylation, 120 min; 310,000 tested, 0.54% active; AID 743445, 2014
# SR-BI DiI-HDL act: activators of SR-BI mediated DiI-HDL uptake, primary screen, ldlA[mSR-BI] CHO cells, DiI fluorescence | 3 h; 100 = double the neutral-control signal | 320,000 tested, 0.096% active | AID 504775, 2011 | activation, % at 12.5 µM;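 active = mean replicate activation of at least 60% and every replicate at or above 60%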
#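 Assay system: LDL receptor-deficient CHO ldlA cells overexpressing murine SR-BI / Medium: BSA-supplemented, HEPES-buffered Ham's F12, pH 7.4 / Probe or stimulus: DiI-labelled HDL at 10 µg/mL final / Timing: compound with DiI-HDL co-incubation, 3 h at 37 °C / Technique: bottom-read cell fluorescence after medium removal, ex 550/em 595 nm / Measure: HDL uptake via cellular fluorescence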
# CDK5 inh: inhibitors of human CDK5/p35 kinase, primary screen, biochemical, single concentration. Recombinant CDK5/p35, ADP-Glo luminescence, 60 min. inhibition, % at 10 µM. 330,000 tested, 0.01% active;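 active = highest replicate inhibition of at least 50% and at least 75% of replicates reaching 50%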
# Hits are given with their value; . = inactive; ? = inconclusive; / = no result given. The list is not random: actives were taken first. Their share in the collection is about 2.5%. Rule as the data show it, unless noted: active = inhibition above about 50%; inactive = the rest.
SMILES,SR-BI DiI inh,dFosB activator,Dyrk1A ADPGlo,NSD2 inh,SR-BI DiI-HDL act,CDK5 inh
CCN1C(=O)c2ccc(C(=O)NCc3ccco3)cc2C1=O,.,.,.,.,.,.
NC(CCc1ccccc1)c1csc(NC(=O)Nc2ccccc2Oc2ccccc2)n1 (centres undefined),/,/,/,.,/,/
C[C@@H]1CN([C@H](C)CO)C(=O)c2cc(NC(=O)Cc3cn(C)c4ccccc34)ccc2O[C@H]1CN(C)S(=O)(=O)c1ccc(F)cc1,73,.,.,/,.,.
CCOc1ccc(C(=O)Nc2cccc(-c3nc4cccnc4o3)c2)cc1Cl,83,.,.,.,.,.
CC(C)NC(=O)CCn1nnc(-c2cccs2)n1,/,/,/,.,/,/
CCCc1cc(N2CCCC2)n2nc(C)c(-c3ccccc3)c2n1,78,.,.,.,.,.
Cc1ccc(NC(=O)c2cc(NC(=O)c3ccco3)ccc2N2CCCCC2)cc1,72.6,.,.,/,.,.
COc1ccc([N+](=O)[O-])cc1NC(=O)c1ccccc1SC,77.3,.,.,/,.,.
Cc1nn(-c2ccccc2)c2nc(-c3cccs3)cc(C(=O)NN)c12,83.6,.,.,.,.,.
CCCCNC(=O)c1cc2c(=O)n(CC)c3ccccc3c2s1,73,.,.,.,.,.
O=C(Nc1ccc(F)c(Cl)c1)Nc1csc2ccccc12,87,.,.,.,.,.
Cc1cccc(C)c1-n1c(C)cc(/C=N\Nc2ccc([N+](=O)[O-])cn2)c1C,80,.,.,.,.,.
Cc1ccc2cc3c(N)c4c(C)ccc(C)c4nc3nc2c1,.,29,.,.,.,.
O=C(O)CSc1cc(NS(=O)(=O)c2ccc(Cl)cc2)c2ccccc2c1O,.,.,.,137,.,.
O=C(N/N=C/c1ccccc1C(F)(F)F)c1ccc2nc[nH]c2c1,.,.,.,.,.,.
COc1cccc(C(=O)N2N=C(c3ccccn3)CC2(O)C(F)(F)F)c1 (centres undefined),.,.,/,.,241,.
Cc1cc(Br)ccc1-n1[nH]c(C)c(C=Nc2cccc3nsnc23)c1=O,77,.,.,.,.,.
Cc1ccc(-c2cc(C(=O)NCCc3ccc(S(N)(=O)=O)cc3)c3ccccc3n2)cc1,85.7,.,.,/,.,.
CC(=O)N1C(=O)C2(NCC(C)N2)c2ccccc21 (centres undefined),/,/,/,.,/,/
COCc1cc(N2CCN(c3ccccc3F)CC2)nc(-c2ccccc2)n1,80,.,.,.,.,.
c1ccc(CNc2c3ccccc3nc3ccccc23)cc1,.,37.8,.,/,.,.
CNc1nc(Nc2ccc([N+](=O)[O-])cc2)nc(OCC(F)(F)F)n1,.,.,.,.,.,.
C=CCn1c(SCC(=O)c2ccc(O)c(O)c2)nnc1-c1cccc(C)c1,.,.,.,/,.,.
Cn1nnnc1SCCNC(=O)C1CCC(=O)N(Cc2ccc(Cl)cc2)C1 (centres undefined),.,.,.,.,.,.
CCc1nn(C(C)C(=O)NCCN2CCN(c3cccc(C)c3C)CC2)c(=O)c2cc3occc3n12 (centres undefined),80.2,.,.,.,.,.
SMILES,SR-BI DiI inh,dFosB activator,Dyrk1A ADPGlo,NSD2 inh,SR-BI DiI-HDL act,CDK5 inh
CCCC1(c2ccccc2)NC(=O)N(CC(=O)Nc2ccc3c(c2)OCCO3)C1=O (centres undefined),.,.,/,.,.,.
COc1ccc(C)c2sc(N(CCN(C)C)C(=O)/C=C/c3cccs3)nc12,.,78,.,.,.,.
COc1ccc(C(=O)Nc2ccccc2N2CCN(C(=O)c3ccccc3)CC2)cc1Br,85.8,.,.,.,.,.
CSCCC(NC(=O)COc1ccccc1)C(=O)N1CCN(C(C)=O)CC1 (centres undefined),.,.,.,.,.,.
CCOC(=O)c1c(NC(=O)COC(=O)c2ccc(O)cc2)sc(C(=O)NC)c1C,.,.,.,/,.,.
COc1ccc2ccccc2c1/C=N/NC(=O)c1nnn(-c2nonc2N)c1C(C)C,77,.,.,.,.,.
CCC(C)[C@H](NC(=O)OC(C)(C)C)C(=O)NCC1CCC(C(=O)N[C@@H](Cc2ccccc2)C(=O)O)CC1 (some centres undefined),.,.,.,.,.,.
O=[N+]([O-])c1cccc(-c2c(-c3ccccc3)ncc3cc(F)ccc23)c1,.,.,.,/,.,.
Cc1cc(N2CCCC2)ccc1NC(=O)COc1ccccc1,72,.,.,.,.,.
Cc1[nH]n(-c2nc(-c3ccc(Cl)cc3)cs2)c(=O)c1N=Nc1ccc(O)cc1,110,.,.,.,.,.
CC1=CC(=C(C#N)c2nc3ccccc3s2)C=C(C)N1Cc1ccco1,109,.,.,/,.,.
CC1(C)N([O-])c2cc([N+](=O)[O-])ccc2[N+]1=O,/,/,/,85,/,/
CCc1ccc(NC(=O)c2ccc(OC)c([N+](=O)[O-])c2)cc1,76,.,.,.,.,.
Cc1cc(C(=O)N/N=C/c2cc(Br)ccc2OC(=O)c2ccccc2Cl)n[nH]1,87,.,/,.,.,.
Cc1cccc(NC(=O)NNC(=O)COc2ccc3ccccc3c2)c1,.,?,.,.,.,.
Nc1nc(-c2ccccc2)c(N=Nc2ccc(Cl)cc2)s1,86,.,.,.,.,.
CCc1ccc(OCC(=O)Nc2ccc(N3CCN(C(=O)c4ccccc4)CC3)cc2)cc1,.,.,.,.,.,.
Cc1ccc(/C=C/c2nc3ccccc3s2)s1,101,.,.,.,.,.
CCOc1ccc(OCC(=O)Nc2ccc(N3CCCCC3)cc2)cc1,.,.,.,.,.,.
COC(=O)[C@H](Cc1ccccc1)N1C/C=C\COc2c(Cl)cc(Cl)cc2S1(=O)=O,.,.,.,/,.,.
CCCn1nnc(NC(=S)NC(=O)/C=C/c2ccc(Cl)cc2)n1,.,.,.,.,364,.
Cc1cc2oc(=O)cc(-c3ccccc3)c2c(C)c1-c1ccc(N(C)C)cc1,78,.,.,/,.,.

# Assay outcomes: PubChem BioAssay, Broad Institute
